Here are results for 3 molecules from ChEMBL document CHEMBL1135816, “6-Aryl-1,4-dihydro-benzo[d][1,3]oxazin- 2-ones: a novel class of potent, selective, and orally active nonsteroidal progesterone receptor antagonists” (J Med Chem, 2002).

SMILES strings stand for the structures.

One data set concerns the target T1, Progesterone receptor (Homo sapiens, UniProt P06401).
T1 sequence (P06401 whole entry): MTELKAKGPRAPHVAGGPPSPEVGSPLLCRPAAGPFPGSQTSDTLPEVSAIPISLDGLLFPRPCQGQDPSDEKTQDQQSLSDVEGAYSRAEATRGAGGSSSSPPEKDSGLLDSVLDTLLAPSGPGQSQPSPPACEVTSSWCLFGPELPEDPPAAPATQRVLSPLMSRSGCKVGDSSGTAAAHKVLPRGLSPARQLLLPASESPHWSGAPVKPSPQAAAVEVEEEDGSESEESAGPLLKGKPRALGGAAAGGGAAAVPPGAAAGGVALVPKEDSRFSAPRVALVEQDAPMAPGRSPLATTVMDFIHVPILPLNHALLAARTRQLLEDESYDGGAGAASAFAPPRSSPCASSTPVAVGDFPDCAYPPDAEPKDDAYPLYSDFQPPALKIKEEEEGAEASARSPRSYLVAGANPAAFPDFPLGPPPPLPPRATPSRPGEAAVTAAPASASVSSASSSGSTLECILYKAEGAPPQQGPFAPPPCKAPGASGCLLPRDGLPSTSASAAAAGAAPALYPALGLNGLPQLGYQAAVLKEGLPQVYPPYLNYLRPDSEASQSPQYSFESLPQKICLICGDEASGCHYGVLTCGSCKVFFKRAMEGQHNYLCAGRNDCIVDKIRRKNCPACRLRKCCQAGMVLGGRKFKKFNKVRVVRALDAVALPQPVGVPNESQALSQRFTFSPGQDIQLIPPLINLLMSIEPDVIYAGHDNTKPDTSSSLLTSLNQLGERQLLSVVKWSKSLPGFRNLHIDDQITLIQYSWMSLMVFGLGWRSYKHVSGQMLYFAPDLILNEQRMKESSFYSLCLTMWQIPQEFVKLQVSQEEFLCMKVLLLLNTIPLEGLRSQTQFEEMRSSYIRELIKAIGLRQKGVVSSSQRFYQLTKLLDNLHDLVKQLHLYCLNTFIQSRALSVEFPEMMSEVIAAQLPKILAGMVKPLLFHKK
The experiment in a line: Antagonist activity against progesterone receptor (PR) in an alkaline phosphatase assay in the T47D human breast carcinoma cell line. It is filed as functional, cell-based.

The target in data set [1] is T2, Progesterone receptor (Rattus norvegicus) (UniProt Q63449).
T2 sequence (whole entry): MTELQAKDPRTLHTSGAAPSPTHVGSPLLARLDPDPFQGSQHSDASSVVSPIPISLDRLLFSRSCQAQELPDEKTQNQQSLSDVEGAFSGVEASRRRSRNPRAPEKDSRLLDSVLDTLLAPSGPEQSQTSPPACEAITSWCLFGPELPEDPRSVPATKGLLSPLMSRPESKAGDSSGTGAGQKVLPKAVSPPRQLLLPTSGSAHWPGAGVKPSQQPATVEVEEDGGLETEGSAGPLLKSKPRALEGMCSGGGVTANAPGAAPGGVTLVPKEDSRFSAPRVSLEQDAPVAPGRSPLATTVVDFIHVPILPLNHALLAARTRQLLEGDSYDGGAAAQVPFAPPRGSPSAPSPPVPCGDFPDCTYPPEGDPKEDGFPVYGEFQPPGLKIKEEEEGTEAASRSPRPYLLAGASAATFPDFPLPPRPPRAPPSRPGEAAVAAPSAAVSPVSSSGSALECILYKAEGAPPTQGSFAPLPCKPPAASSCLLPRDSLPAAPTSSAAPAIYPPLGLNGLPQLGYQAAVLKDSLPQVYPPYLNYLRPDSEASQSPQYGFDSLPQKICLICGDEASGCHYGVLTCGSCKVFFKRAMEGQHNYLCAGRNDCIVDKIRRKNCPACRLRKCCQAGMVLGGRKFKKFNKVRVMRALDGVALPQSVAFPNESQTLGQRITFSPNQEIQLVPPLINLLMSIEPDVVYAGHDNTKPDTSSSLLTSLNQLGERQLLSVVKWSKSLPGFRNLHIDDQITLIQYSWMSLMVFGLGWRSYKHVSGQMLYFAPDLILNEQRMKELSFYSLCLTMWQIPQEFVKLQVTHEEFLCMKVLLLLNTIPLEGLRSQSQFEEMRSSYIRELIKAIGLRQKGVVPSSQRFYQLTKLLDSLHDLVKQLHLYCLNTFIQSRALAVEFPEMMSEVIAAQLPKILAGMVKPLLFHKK
Briefly: inhibitory activity against progesterone receptor (PR) in ovariectomized mature female rat complement C3 model. The class given is functional. In outline: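 Adult ovariectomized rats given oral doses; read-out is reversal of progestin down-regulation of estrogen-induced complement C3 synthesis in uterine epithelium. ED50 averaged from at least duplicate determinations.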

A short description of data set [2]: Area under the curve (AUC) for the compound in female rats for a dose of 1 mg/kg administered intravenously. It is filed as ADME, organism-based. Also on record: dose 1 mg/kg, route intravenous. The conditions noted are these: rat, in vivo, iv.
Data set [3] is described as follows: Half life in female rats for a dose of 1 mg/kg administered intravenously. It is filed as ADME, organism-based. Also on record: dose 1 mg/kg, route intravenous. The settings on record: rat, in vivo, iv.
Data set [4] is described as follows: Plasma clearance (Cl) for the compound in female rats for a dose of 1 mg/kg administered intravenously. The class given is ADME, organism-based. Also on record: dose 1 mg/kg, route intravenous. The settings on record: rat, iv, read-out: Clp (converted).

With `CC1(C)OC(=O)Nc2ccc(-c3ccc(F)c(Cl)c3)cc21`, the IC50 – broadly, the concentration needed to halve the response being measured – against Progesterone receptor amounted to 23 nM. Also, in data set [1], the 50% effect level (ED50) was put at a dose of 2.5 mg/kg.

Regarding `CC1(C)OC(=O)Nc2ccc(-c3cc(F)cc(C#N)c3)cc21`, the AUC (commonly concentration integrated over time) in data set [2] came to 3690 ng·h/mL. Further, the half-life – broadly, how long it takes for the measured level to halve – in data set [3] was 7.7 h. In addition, the median effective dose (ED50) (in general, the dose at which the effect has come halfway, by size or by number of responders) in data set [1] is 1 mg/kg. Also, the clearance in data set [4] was 3.67 mL/min/kg.

`CC1(C)OC(=O)Nc2ccc(-c3coc(C#N)c3)cc21`: at Progesterone receptor, the IC50 amounted to 8 nM.
